Activity calls are given as the source filed them.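 Rule for the calls: active = compounds whose fitted half-maximal concentration for reducing fibroblast viability is 100 µM or lower; inactive = the rest.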

The text below walks through data of PubChem BioAssay AID821 (SRMLSC, 2007).

This assay in a line: inhibition of LL 47 lung fibroblast growth, concentration-response curve, selectivity screen for endothelial cell growth inhibitor project, cellular system, ATP luminescence readout (AID 821).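 Note: 100% = median of untreated cell-only wells and 0% = no luminescence.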 Conditions: LL 47 lung fibroblast viability, ATP luminescence; at 20 µM (top of the series). An outline of the steps: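 Assay system: LL 47 human lung fibroblast cells | Amount: 1,150 cells/well | Schedule: 72 h exposure, 37 °C | Measured by: CellTiter-Glo luminescence | Measure: Percent viability relative to untreated wells, EC50 via 4-parameter fit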
On to `Cn1c(NC(=O)c2cccc(Cn3cc(Cl)cn3)c2)nc2ccccc21`, for which the viability was 103% (inactive).

Turning to `O=C1C2=C(NC(=S)NC2c2ccc(Cl)cc2)NC(c2ccc(Cl)cc2)N1c1ccc(Cl)cc1` (stereo unspecified), the viability is 99.2% (inactive).

As for `N#Cc1nc(-c2ccc(OCc3ccccc3)cc2)oc1NCCCn1ccnc1`, the viability was 92.9% (inactive).

For the compound `COc1ccc(OC)c(C(=O)CSc2nnc(-c3ccc(OC)c(OC)c3)o2)c1`, the viability is 88.4% (inactive).

For the compound `COc1ccccc1NC(=O)CC1C(=O)NCCN1C(=O)Nc1ccc(Cl)c(Cl)c1` (stereo unspecified), the viability was 82.4% (inactive).

Regarding `Cc1ccc2c(c1)c1c(n2CC(O)Cn2c(C)nc3ccccc32)/C(=N\O)CCC1` (stereo unspecified), the viability is 89.6% (inactive).

Regarding `Cc1cc(C)n(-c2nc(Nc3ccccc3C)nc(-n3nc(C)cc3C)n2)n1`, the viability is 97.1% (inactive).

As for `Cn1nc(C(C)(C)C)cc1C(=O)NCc1ccc(N2CCCC2=O)cc1`, the viability is 107% (inactive).

For `CC1(C)Nc2ccc(O)cc2-c2c1ssc2=S`, the viability was 92.1% (inactive).

For the compound `O=C(Cn1cc(C(=O)c2ccccc2F)c2ccccc21)NCc1ccco1`, the viability was 104% (inactive).

Take `CC(=O)Oc1ccc(N2C(=O)C3C(C2=O)C2(C)C=CC3(C)O2)cc1` (stereo unspecified): the viability is 103% (inactive).

With `O=C(Nc1ccc2nn(-c3ccccc3)nc2c1)c1ccc2c(c1)OCO2`, the viability was 121% (inactive).

For `CCOC(=O)c1cc2c(N)c(C(=O)c3cc(C#N)c(SC)nc3C)sc2nc1C`, the viability was 101% (inactive).

As for `CCCCC(=O)Nc1ccc(C(=O)Nc2ccc(S(=O)(=O)N3CCCC3)cc2)cc1`, the viability is 104% (inactive).

`Cc1cc2nc(C3CCN(CC4COc5ccccc5O4)CC3)[nH]c2cc1C` (stereo unspecified): the viability is 88.5% (inactive).

`O=C(Nc1ccc2c(c1)CCC2)c1cnn2c1NC(c1ccco1)CC2C(F)(F)F` (stereo unspecified): the viability is 83.8% (inactive).

Take `Cc1ccc(NC(=O)C(C)N2C(=O)c3ccccc3C2=O)cc1` (stereo unspecified): the viability was 107% (inactive).

Regarding `Cc1nn(CC(=O)Nc2ccc3c(c2)oc2ccccc23)c(=O)c2ccccc12`, the viability was 105% (inactive).

`Cc1cc(C)n(-c2nc(SCC(=O)N3CCCC3)c3c4c(sc3n2)CCCC4)n1`: the viability is 113% (inactive).

In the case of `Cc1cc(C)n(-c2nc(NCCCO)c3c4c(sc3n2)CCCC4)n1`, the viability was 88.8% (inactive).

For the compound `Cc1ccc(C(C#N)c2ccc(C(=O)c3ccc(F)cc3)cc2)cc1` (stereo unspecified), the viability is 97.1% (inactive).

`Cc1cccc(N2CCN(C(=O)c3ccc4nc(-c5ccco5)c(-c5ccco5)nc4c3)CC2C)c1` (stereo unspecified): the viability was 105% (inactive).

Turning to `N=c1nc(N)nc2n1NC(c1ccc(F)cc1)=CS2`, the viability was 104% (inactive).

As to `CC(C)OCCCN1C(=O)c2[nH]nc(-c3ccccc3O)c2C1c1cccc(Cl)c1` (stereo unspecified), the viability was 98.3% (inactive).

With `CC1(C)CC(=O)c2cc(C(=O)NCc3ccco3)c(=O)n(-c3ccc(Cl)cc3)c2C1`, the viability was 105% (inactive).

Regarding `Cc1cccc(-c2nc(CN3CCCC(C(=O)NC4CCCCCC4)C3)c(C)o2)c1` (stereo unspecified), the viability was 90.9% (inactive).

Turning to `COc1ccc(CCNC(=O)c2ccc3c(=O)n(Cc4ccco4)c(=S)[nH]c3c2)cc1OC`, the viability is 112% (inactive).

Regarding `Cc1cc(C)n(CC(O)Cn2c3ccc(Br)cc3c3cc(Br)ccc32)c(=O)n1` (stereo unspecified), the viability was 119% (inactive).

With `COC(=O)c1c(C)n(-c2ccc(OC)cc2)c2ccc(O)cc12`, the viability is 87.7% (inactive).

For `Cn1nnc(NC(=O)CSc2ccc(Cl)cc2)n1`, the viability is 125% (inactive).

As for `c1ccc(-c2nccc(-c3ccc(-n4cnc5ccccc54)cc3)n2)cc1`, the viability is 115% (inactive).

`CCC(C)NC(=O)c1c(N)n(/N=C/c2cccnc2)c2nc3ccccc3nc12` (stereo unspecified): the viability was 104% (inactive).

Turning to `COc1ccc2nc(NC(=O)CSC3=NCCS3)sc2c1`, the viability was 110% (inactive).

For the compound `Cc1ccc(-n2nnnc2SCC(=O)Nc2ccc3c(c2)COC3=O)cc1C`, the viability was 94.5% (inactive).

On to `COC(=O)/C(=C\Nc1ccc(Cl)cc1Cl)NC(=O)c1ccc(Cl)cc1Cl`, for which the viability was 96% (inactive).

Take `CCN(CC)c1cc(C)c2cc(NC(=O)c3ccc(Br)o3)ccc2n1`: the viability is 93% (inactive).

Consider `Cc1cc(/C=N/n2cnnc2)c(C)n1-c1ccc(OCc2ccc(Cl)cc2Cl)cc1`, for which the viability is 86.5% (inactive).

Consider `CCn1c(SCC(N)=O)nnc1-c1ccc2[nH]c(C)c(C)c2c1`, for which the viability is 99.8% (inactive).

For the compound `Cc1cc(N2CCCCC2)nc2ccc(NC(=O)c3ccc(Br)o3)cc12`, the viability is 94.4% (inactive).

In the case of `c1cc2c3c(cccc3c1)NC1(CCCCCC1)N2`, the viability was 86.2% (inactive).

On to `O=C(CSc1nnc(-c2cccs2)n1-c1ccccc1)Nc1ccccc1`, for which the viability is 90.4% (inactive).

For the compound `Oc1ccc2oc3c(c2c1/C=N/n1cnnc1)CCCC3`, the viability was 99.5% (inactive).

As for `O=C(Nc1cccnc1)c1ccc(Oc2ccccc2)cc1`, the viability is 85.3% (inactive).

For the compound `CCc1ccc2[nH]c(=O)c(CN(Cc3ccccc3)C(=O)Nc3ccccc3OC)cc2c1`, the viability was 88.9% (inactive).

As for `CCCCc1ccc(Nc2nc(CCC)cc(=O)[nH]2)cc1`, the viability was 91% (inactive).

Turning to `COc1ccccc1OCC(=O)Nc1cccc(-c2nc3ccccc3o2)c1`, the viability was 99% (inactive).

In the case of `C=C(C)COc1ccc(-c2n[nH]c(C)c2Oc2ccccc2OC)c(O)c1`, the viability was 94.7% (inactive).

As to `Cc1cccc(C)c1OCC(=O)N=Nc1c(O)[nH]c2ccc(Br)cc12`, the viability is 104% (inactive).

Take `O=C(Nc1cccc(-c2nnc(-c3ccccc3)o2)c1)c1ccc(Br)o1`: the viability is 118% (inactive).

For `CCOC(=O)c1c(OCC)[nH]c2c1cc(O)c1ccccc12`, the viability is 117% (inactive).

With `CC(C)(C)c1ccc(-c2nnc(SCC(=O)O)n2N)cc1`, the viability was 103% (inactive).

Take `O=c1oc(-c2ccccc2F)nc2c1cnn2-c1ccccc1`: the viability is 105% (inactive).

Turning to `CCOC(=O)N1CCN(c2ncnc3c2oc2nc(C(C)C)c4c(c23)CCC4)CC1`, the viability was 108% (inactive).

Turning to `Cc1ccc(-n2c(Cc3cccs3)nnc2SCC(=O)Nc2ccc(F)c(F)c2)cc1`, the viability is 95.7% (inactive).

Turning to `CC(C)(C)NC(=O)c1cnn2c1NC(c1ccc(F)cc1)CC2C(F)(F)F` (stereo unspecified), the viability is 99% (inactive).

As for `CCOC(=O)N1CCN(C(=O)c2nn(-c3ccc(C)cc3)c(=O)c3c2c2ccccc2n3C)CC1`, the viability is 100% (inactive).

For `Nc1c(C(=O)NCc2ccc(F)cc2)c2nc3ccccc3nc2n1CCCN1CCOCC1`, the viability is 85.7% (inactive).

With `Cc1nn(-c2ccc(Cl)cc2)c2sc(C(=O)N3CCN(c4ccccn4)CC3)cc12`, the viability was 91.4% (inactive).

In the case of `Cn1cc(SCC(=O)Nc2nc3ccccc3s2)c2ccccc21`, the viability was 82.4% (inactive).

`CCCOC(=O)c1ccc(Oc2cn[nH]c2-c2ccc(OCC)cc2O)cc1`: the viability was 98.4% (inactive).

Regarding `CCn1nc(C(=O)NC2=NCCS2)c2ccccc2c1=O`, the viability was 103% (inactive).
